Reference: ChEMBL document CHEMBL1275358, “Synthesis and anticancer activity of new 1-[(5 or 6-substituted 2-alkoxyquinoxalin-3-yl)aminocarbonyl]-4-(hetero)arylpiperazine derivatives” (Bioorg Med Chem, 2010)
The source made the active and inactive calls. The rule behind the calls is not given here.

How the values were obtained:
[1] = Growth inhibition of human UMRC2 cells after 96 hrs by sulforhodamine B assay; format: functional, cell-based; details: UMRC2, 96 h
Outline: (§1)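 SRB assay with 96 h exposure to a range of concentrations and a DMSO control. Cells were TCA-fixed, SRB-stained and read at 530 nm to give IC50. Cells were kept at 37 °C, 5% CO₂. All other lines were grown in RPMI1640 with 10% FBS, pyruvate, HEPES and P/S.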

[2] = system: PANC-1; assay: Growth inhibition of human PANC1 cells after 96 hrs by sulforhodamine B assay; format: functional, cell-based; details: PANC-1, 96 h; outline: as §1
[3] = system: MDA-MB-231; assay: Cell cycle arrest in human MDA-MB-231 cells assessed as accumulation at G2/M phase at 0.02 to 0.2 uM after 3 to 12 hrs using propidium iodide staining; format: functional, cell-based
[4] = system: HCT-15; assay: Growth inhibition of human HCT15 cells after 96 hrs by sulforhodamine B assay; format: functional, cell-based; details: HCT-15, 96 h
Outline: as §1, with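 “CO₂. MDA-MB-231, HCT116, Caki-1, UMRC2 and PANC-1 were grown in DMEM with 10% FBS, HEPES, P/S and glutamine.” for “CO₂.”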

[5] = system: HCT-116; assay: Resistant index, ratio of IC50 for human HCT15 cells to IC50 for human HCT116 cells; format: functional
[6] = system: A549; assay: Growth inhibition of human A549 cells after 96 hrs by sulforhodamine B assay; format: functional, cell-based; details: A549, 96 h; outline: as §1
[7] = system: MKN-45; assay: Growth inhibition of human MKN45 cells after 96 hrs by sulforhodamine B assay; format: functional, cell-based; details: MKN-45, 96 h; outline: as §1
[8] = system: HepG2; assay: Growth inhibition of human HepG2 cells after 96 hrs by sulforhodamine B assay; format: functional, cell-based; details: HepG2, 96 h; outline: as §1
[9] = system: HCT-116; assay: Growth inhibition of human HCT116 cells after 96 hrs by sulforhodamine B assay; format: functional, cell-based; details: HCT-116, 96 h; outline: as §1
[10] = system: HT-29; assay: Growth inhibition of human HT-29 cells after 96 hrs by sulforhodamine B assay; format: functional, cell-based; details: HT-29, 96 h; outline: as §1
[11] = system: PC-3; assay: Growth inhibition of human PC3 cells after 96 hrs by sulforhodamine B assay; format: functional, cell-based; details: PC-3, 96 h; outline: as §1
[12] = system: U-251; assay: Growth inhibition of human U251 cells after 96 hrs by sulforhodamine B assay; format: functional, cell-based; details: U-251, 96 h; outline: as §1
[13] = system: HeLa; assay: Growth inhibition of human HeLa cells after 96 hrs by sulforhodamine B assay; format: functional, cell-based; outline: as §1
[14] = system: SK-MEL-28; assay: Growth inhibition of human SK-MEL-28 cells after 96 hrs by sulforhodamine B assay; format: functional, cell-based; details: SK-MEL-28, 96 h; outline: as §1
[15] = system: OVCAR-3; assay: Growth inhibition of human OVCAR-3 cells after 96 hrs by sulforhodamine B assay; format: functional, cell-based; details: OVCAR-3, 96 h; outline: as §1
[16] = system: MDA-MB-231; assay: Growth inhibition of human MDA-MB-231 cells at 20 nM after 96 hrs by sulforhodamine B assay relative to control; format: functional; details: MDA-MB-231, 96 h
[17] = system: MDA-MB-231; assay: Growth inhibition of human MDA-MB-231 cells after 96 hrs by sulforhodamine B assay; format: functional, cell-based; details: MDA-MB-231, 96 h; outline: as §1
[18] = system: CAKI-1; assay: Growth inhibition of human Caki1 cells after 96 hrs by sulforhodamine B assay; format: functional, cell-based; details: CAKI-1, 96 h; outline: as §1
[19] = system: MDA-MB-231; assay: Induction of apoptosis in human MDA-MB-231 cells assessed as DNA fragmentation; format: functional, cell-based
[20] = system: MDA-MB-231; assay: Induction of apoptosis in human MDA-MB-231 cells assessed as PARP fragmentation; format: functional, cell-based
[21] = system: MDA-MB-231; assay: Induction of apoptosis in human MDA-MB-231 cells assessed as increase of p21 WAF1 protein level at 70 nM after 24 to 72 hrs by Western blotting; format: functional, cell-based
Outline: (§2)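 MDA-MB-231 cells were exposed to 70 nM for 24, 48 or 72 h alongside untreated controls. After a PBS wash, cells were lysed in 25 mM Tris-HCl pH 7.5, 300 mM NaCl, 1% Triton X-100 with protease inhibitors. Protein was quantified by BCA, run on SDS-PAGE and transferred to nitrocellulose. Blots were probed for p21WAF1, Bcl-2 and Bad, with β-actin as the loading control.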

[22] = system: MDA-MB-231; assay: Induction of apoptosis in human MDA-MB-231 cells assessed as decrease of Bcl-2 protein level at 70 nM after 24 to 72 hrs by Western blotting; format: functional, cell-based; outline: as §2
[23] = system: MDA-MB-231; assay: Growth inhibition of human MDA-MB-231 cells at 3 uM after 96 hrs by sulforhodamine B assay relative to control; format: functional; details: MDA-MB-231, 96 h
Outline: (§3)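 MDA-MB-231 cells in DMEM with 10% FBS, 10 mM HEPES, P/S and 2 mM L-glutamine at 37 °C, 5% CO2, were treated in 96-well plates for 96 h, either alone or with a 20 nM co-treatment. They were then TCA-fixed, SRB-stained and read at 530 nm. Results are % growth inhibition versus untreated cells, with 0.5% DMSO as vehicle control, from triplicates in at least two experiments.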

[24] = system: MDA-MB-231; assay: Growth inhibition of human MDA-MB-231 cells at 5 uM after 96 hrs by sulforhodamine B assay relative to control; format: functional; details: MDA-MB-231, 96 h; outline: as §3
[25] = system: MDA-MB-231; assay: Growth inhibition of human MDA-MB-231 cells at 0.1 uM after 96 hrs by sulforhodamine B assay relative to control; format: functional; details: MDA-MB-231, 96 h
[26] = system: MDA-MB-231; assay: Growth inhibition of human MDA-MB-231 cells at 0.2 uM after 96 hrs by sulforhodamine B assay relative to control; format: functional; details: MDA-MB-231, 96 h
[27] = system: MDA-MB-231; assay: Growth inhibition of human MDA-MB-231 cells at 5 nM after 96 hrs by sulforhodamine B assay relative to control; format: functional; details: MDA-MB-231, 96 h
[28] = system: MDA-MB-231; assay: Growth inhibition of human MDA-MB-231 cells at 10 nM after 96 hrs by sulforhodamine B assay relative to control; format: functional; details: MDA-MB-231, 96 h

With `COc1cc(OC)cc(N2CCN(C(=O)Nc3nc4cc(F)ccc4nc3OC)CC2)c1` [SUPINOXIN] the IC50 [1] was 13 nM, the IC50 [2] was 21 nM and the Activity [3] was “Active”. For the same compound, the IC50 [4] was 21 nM, the “Ratio IC50” value [5] was 0.72 and the IC50 [6] was 21 nM. The IC50 [7] was 20 nM, the IC50 [8] was 19 nM and the IC50 [9] was 20 nM. It also gave an IC50 [10] of 21 nM, an IC50 [11] of 21 nM and an IC50 [12] of 15 nM. For the same compound, the IC50 [13] was 21 nM, the IC50 [14] was 20 nM and the IC50 [15] was 12 nM. It also gave an inhibition at 0.02 µM [16] of 14%, an IC50 [17] of 12 nM and an IC50 [18] of 11 nM. For the same compound, the Activity [19] was “Active”, the Activity [20] was “Active” and the Activity [21] was “Active”. For the same compound, the Activity [22] was “Active”.

`O=c1[nH]cc(F)c(=O)[nH]1` [FLUOROURACIL] showed an inhibition at 3 µM [23] of 3.3% and an inhibition at 5 µM [24] of 41.6%.

With `CC(=O)O[C@H]1C(=O)[C@@]2(C)[C@H]([C@H](OC(=O)c3ccccc3)[C@]3(O)C[C@H](OC(=O)[C@H](O)[C@@H](NC(=O)c4ccccc4)c4ccccc4)C(C)=C1C3(C)C)[C@]1(OC(C)=O)CO[C@@H]1C[C@@H]2O` [PACLITAXEL] the IC50 [4] was 140 nM, the “Ratio IC50” value [5] was 70 and the IC50 [9] was 2 nM.

Work on `COc1cc(OC)cc(N2CCN(C(=O)Nc3nc4c(OC)cccc4nc3OC)CC2)c1` yielded an IC50 [1] of 29 nM, an IC50 [2] of 42 nM and an IC50 [6] of 64 nM. It also gave an IC50 [7] of 52 nM, an IC50 [8] of 57 nM and an IC50 [9] of 60 nM. The IC50 [10] was 74 nM, the IC50 [11] was 57 nM and the IC50 [12] was 58 nM. The IC50 [13] was 63 nM, the IC50 [14] was 68 nM and the IC50 [15] was 44 nM. The IC50 [17] was 56 nM and the IC50 [18] was 33 nM.

In the case of `COc1cc(OC)cc(N2CCN(C(=O)Nc3nc4cc(Cl)ccc4nc3OC)CC2)c1`, the IC50 [1] is reported as 65 nM, the IC50 [2] is reported as 98 nM and the IC50 [6] is reported as 73 nM. For the same compound, the IC50 [7] was 64 nM, the IC50 [8] was 63 nM and the IC50 [9] was 68 nM. The IC50 [10] was 79 nM, the IC50 [11] was 76 nM and the IC50 [12] was 56 nM. It also gave an IC50 [13] of 73 nM, an IC50 [14] of 110 nM and an IC50 [15] of 42 nM. For the same compound, the IC50 [17] was 50 nM and the IC50 [18] was 53 nM.

`Nc1ccn([C@@H]2O[C@H](CO)[C@@H](O)C2(F)F)c(=O)n1` [GEMCITABINE] showed an inhibition at 0.1 µM [25] of 1% and an inhibition at 0.2 µM [26] of 17.7%.

With `COc1cc(OC)cc(N2CCN(C(=O)Nc3nc4c(C)cccc4nc3OC)CC2)c1` the IC50 [1] was 30 nM, the IC50 [2] was 54 nM and the IC50 [6] was 56 nM. For the same compound, the IC50 [7] was 57 nM, the IC50 [8] was 63 nM and the IC50 [9] was 50 nM. The IC50 [10] was 55 nM, the IC50 [11] was 57 nM and the IC50 [12] was 54 nM. The IC50 [13] was 62 nM, the IC50 [14] was 64 nM and the IC50 [15] was 39 nM. For the same compound, the IC50 [17] was 60 nM and the IC50 [18] was 32 nM.

`COc1cc(OC)cc(N2CCN(C(=O)Nc3nc4cc(C)ccc4nc3OC)CC2)c1` gave an IC50 [1] of 39 nM, an IC50 [2] of 70 nM and an IC50 [6] of 55 nM. It also gave an IC50 [7] of 40 nM, an IC50 [8] of 45 nM and an IC50 [9] of 47 nM. It also gave an IC50 [10] of 48 nM, an IC50 [11] of 63 nM and an IC50 [12] of 31 nM. For the same compound, the IC50 [13] was 51 nM, the IC50 [14] was 47 nM and the IC50 [15] was 23 nM. It also gave an IC50 [17] of 32 nM and an IC50 [18] of 29 nM.

`COc1cccc2c1C(=O)c1c(O)c3c(c(O)c1C2=O)C[C@@](O)(C(=O)CO)C[C@@H]3O[C@H]1C[C@H](N)[C@H](O)[C@H](C)O1` [DOXORUBICIN] showed an inhibition at 0.005 µM [27] of 4.2% and an inhibition at 0.01 µM [28] of 59.2%.
